# In PubChem BioAssay:
# The source made the active and inactive calls.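 The calls were made as follows, unless noted: active = mean duplicate potentiation above the buffer control mean plus 5 SD of buffer wells; inactive = the rest.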
# Target: Potassium voltage-gated channel subfamily KQT member 1 (Homo sapiens) (UniProt P51787)
# Assay: enhancement of KCNQ1 channel thallium flux – FluxOR thallium flux, CHO cells, duplicates, confirmation (AID 493007;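 active = potentiation averaged over duplicate wells exceeding buffer-only control mean by more than 3 SD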;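 as to outcome: cells depolarized by a potassium plus thallium sulfate stimulus after compound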;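 as to potentiation: 0% = buffer-only wells and 100% = R-L3 activator control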)
# Settings: KCNQ1 cell line, FluxOR thallium flux fluorescence, at 10 µM; stronger effect = higher value, % of reference activator effect, buffer zero
# How it was run: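 Assay system: CHO cells carrying KCNQ1 | Controls: Buffer and R-L3 controls | Schedule: FluxOR dye loading 90 min, compound exposure 20 min, room temperature | Read-out: Baseline-normalized fluorescence change, percent of buffer-to-R-L3 range | Replicates: Each compound tested in duplicate | Technique: Kinetic thallium influx fluorescence with FluxOR dye, 10 s baseline, 110 s post-stimulus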
# Potassium voltage-gated channel subfamily KQT member 1 (Homo sapiens), sequence (P51787 whole entry, looked up): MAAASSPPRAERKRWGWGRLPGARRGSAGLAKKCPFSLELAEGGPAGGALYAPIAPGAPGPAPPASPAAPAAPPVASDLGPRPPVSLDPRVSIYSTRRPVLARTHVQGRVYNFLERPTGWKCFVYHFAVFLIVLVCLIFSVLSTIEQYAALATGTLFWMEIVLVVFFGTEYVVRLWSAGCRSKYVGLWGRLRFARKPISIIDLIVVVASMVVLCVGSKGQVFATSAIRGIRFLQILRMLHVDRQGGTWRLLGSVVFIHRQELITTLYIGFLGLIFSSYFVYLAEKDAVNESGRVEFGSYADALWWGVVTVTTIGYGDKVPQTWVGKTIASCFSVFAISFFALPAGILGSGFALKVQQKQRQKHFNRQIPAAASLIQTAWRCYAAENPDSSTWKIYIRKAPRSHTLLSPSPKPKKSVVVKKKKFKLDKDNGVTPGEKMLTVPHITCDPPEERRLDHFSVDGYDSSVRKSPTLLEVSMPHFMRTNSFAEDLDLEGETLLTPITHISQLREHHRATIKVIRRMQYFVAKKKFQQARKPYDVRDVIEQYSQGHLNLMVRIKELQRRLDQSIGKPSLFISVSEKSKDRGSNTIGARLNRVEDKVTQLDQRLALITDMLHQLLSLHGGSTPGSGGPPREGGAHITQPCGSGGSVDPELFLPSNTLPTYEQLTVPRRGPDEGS
Structure (SMILES),potentiation,outcome
Cc1noc(C)c1CSc1ncnc2sc3c(c12)CCCCC3,60% (active),–
O=C(/C=C/c1ccco1)NC(=S)Nc1ccccc1O,–,inactive
C=CCn1c(O)c(N=NC(=S)Nc2cccc(C)c2)c2ccccc21,77% (active),–
CC(Sc1n[nH]c(N)n1)C(=O)NC1CCCCC1C (stereo unspecified),37% (active),–
Cc1snnc1C(=O)NC(=S)Nc1ccccc1,90% (active),–
O=C(NC(=S)NCc1ccccc1)c1cccs1,81% (active),–
Cc1cc(C)c2ccc(C)[n+]([O-])c2c1O,–,inactive
COC(=O)c1c(NC(=O)c2ccccc2)sc(C(=O)c2ccccc2)c1C,–,inactive
Cc1cccc(S(=O)(=O)Nc2cccc3c2C(=O)c2ccccc2-3)c1,43.5% (active),–
COc1cc(Br)cc(C=Nc2cccc(C(F)(F)F)c2)c1O,–,inactive
COc1ccc(OCC(=O)Nc2cccc(C(C)=O)c2)cc1,–,inactive
N#C/C(=C/c1cn(-c2ccccc2)nc1-c1cccc(S(=O)(=O)N2CCOCC2)c1)C(=O)NCc1ccco1,–,inactive
CCOc1ccc(N2CC(C(=O)Nc3cc(Cl)ccc3-n3cncn3)CC2=O)cc1 (stereo unspecified),–,inactive
O=C(CCC(=O)N1CCOc2ccc(Cl)cc21)NCCN1CCOCC1,–,inactive
CCCCCn1c(=O)c2ccccc2n2c(=S)[nH]nc12,39% (active),–
CCC(C)NC(=O)c1cc(Cl)c(NC(=O)C2=C(C)OCCS2)cc1OC (stereo unspecified),–,inactive
O=C(CSc1ccc2ccccc2n1)Nc1ccc(N2CCOCC2)cc1,–,inactive
COc1ccc(OC)c(S(=O)(=O)CC(O)CS(=O)(=O)c2ccccc2)c1 (stereo unspecified),–,inactive
OC(c1ccccc1)c1cccnc1 (stereo unspecified),22% (active),–
CC(Oc1ccc(Cl)cc1Cl)C(=O)NC(=S)N1CCc2ccccc21 (stereo unspecified),120% (active),–
O=C(N/N=C/c1c[nH]c2ccccc12)C1COc2ccccc2O1 (stereo unspecified),–,inactive
Cn1c(=O)c2nc3ccccc3nc2n(C)c1=O,30.5% (active),–
CC(Oc1ccc(Br)cc1)C(=O)N1CCC(C(N)=O)CC1 (stereo unspecified),–,inactive
CCN(CC)CC(=O)Nc1ccc2c(c1)Nc1ccccc1CC2,98% (active),–
Cc1ccc(C2c3c(-c4ccccc4O)n[nH]c3C(=O)N2Cc2ccncc2)cc1 (stereo unspecified),–,inactive

# Target: Potassium voltage-gated channel subfamily KQT member 2 (Rattus norvegicus) (UniProt O88943)
# Assay: KCNQ2 thallium flux enhancement – KCNQ2-CHO-K1 cells, selectivity assay for KCNQ1 potentiator project (AID 493009);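 also: assay conditions were tuned for KCNQ1 rather than KCNQ2 modulators; signal is max minus min fluorescence divided by baseline after thallium stimulus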
# Settings: FluxOR thallium flux fluorescence, at 10 µM; stronger effect = higher value, scaled: buffer 0, activator control 100
# Potassium voltage-gated channel subfamily KQT member 2 (Rattus norvegicus), sequence (O88943 whole entry, looked up): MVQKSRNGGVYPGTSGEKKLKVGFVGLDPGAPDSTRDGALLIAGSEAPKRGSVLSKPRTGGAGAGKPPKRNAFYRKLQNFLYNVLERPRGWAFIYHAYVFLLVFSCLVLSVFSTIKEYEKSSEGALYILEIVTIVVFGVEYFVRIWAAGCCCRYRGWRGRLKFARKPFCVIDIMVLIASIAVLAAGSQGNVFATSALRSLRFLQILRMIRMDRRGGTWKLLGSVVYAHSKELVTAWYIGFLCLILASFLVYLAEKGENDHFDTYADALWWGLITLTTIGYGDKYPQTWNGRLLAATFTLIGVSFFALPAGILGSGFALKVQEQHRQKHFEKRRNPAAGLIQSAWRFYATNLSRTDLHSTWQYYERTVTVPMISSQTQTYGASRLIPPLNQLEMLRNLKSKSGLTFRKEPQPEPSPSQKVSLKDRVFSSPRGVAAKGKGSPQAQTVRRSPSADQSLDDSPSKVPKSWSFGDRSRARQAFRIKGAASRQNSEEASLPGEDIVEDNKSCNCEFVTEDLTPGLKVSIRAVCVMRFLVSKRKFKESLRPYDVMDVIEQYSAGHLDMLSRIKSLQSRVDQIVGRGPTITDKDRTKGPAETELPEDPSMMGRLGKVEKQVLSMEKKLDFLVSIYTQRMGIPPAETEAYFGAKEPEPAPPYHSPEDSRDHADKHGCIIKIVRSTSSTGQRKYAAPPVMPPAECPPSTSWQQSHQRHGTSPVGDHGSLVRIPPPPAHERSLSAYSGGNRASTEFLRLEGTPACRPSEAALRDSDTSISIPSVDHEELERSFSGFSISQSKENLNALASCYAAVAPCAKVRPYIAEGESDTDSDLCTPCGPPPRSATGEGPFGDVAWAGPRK
Structure (SMILES),outcome,potentiation
CSc1ccccc1C(=O)NC1CCCc2ccccc21 (stereo unspecified),inactive,–
CCOc1cc(CNCCCN2CCOCC2)ccc1OCC(=O)NC(C)(C)C,inactive,–
C=CCN1C(=O)C(CC(=O)NCC)SC1=Nc1ccc(S(N)(=O)=O)cc1 (stereo unspecified),inactive,–
OCCN1CCN(c2ncnc3c2sc2nc(N4CCOCC4)c4c(c23)CCC4)CC1,inactive,–
CC12CCC(C/C1=N\N=C1\NC(=O)/C(=C\c3ccc(Cl)cc3)S1)C2(C)C (stereo unspecified),–,204% (active)
Cc1sc(NC(=O)CS(=O)(=O)c2ccccc2)c(C#N)c1C,inactive,–
Cc1nn2c(NCc3ccccn3)cc(C(C)C)nc2c1-c1ccccc1,inactive,–
C=CCn1c(SCN2C(=O)c3ccccc3C2=O)nc2ccc(Cl)cc2c1=O,inactive,–
COc1ccc(NC(=S)N2CCC(C(O)(c3ccccc3)c3ccccc3)CC2)cc1,–,186% (active)
Cc1ccc(C)c(NC(=S)NNC(=O)c2cc3c(s2)CCC(C)C3)c1 (stereo unspecified),–,237% (active)
CC1(C)N=C(N)NC(Nc2cccc(Br)c2)=N1,inactive,–
O=C(c1ccccn1)c1ncc(C(F)(F)F)cc1Cl,inactive,–
COc1cccc(C(=O)NNC(=O)C(=O)Nc2ccc(C)c(Cl)c2)c1,–,311% (active)
Cc1cc(Br)ccc1OCC(=O)NNC(=O)c1cnccn1,inactive,–
Cc1cc(/C=N/NC(=O)CC#N)c(C)n1-c1ccc([N+](=O)[O-])cc1,inactive,–
Cc1noc(C)c1CSc1ncnc2sc3c(c12)CCCCC3,–,178% (active)
O=C(/C=C/c1ccco1)NC(=S)Nc1ccccc1O,inactive,–
C=CCn1c(O)c(N=NC(=S)Nc2cccc(C)c2)c2ccccc21,–,286% (active)
CC(Sc1n[nH]c(N)n1)C(=O)NC1CCCCC1C (stereo unspecified),–,172% (active)
Cc1snnc1C(=O)NC(=S)Nc1ccccc1,–,270% (active)
O=C(NC(=S)NCc1ccccc1)c1cccs1,–,232% (active)
Cc1cc(C)c2ccc(C)[n+]([O-])c2c1O,inactive,–
COC(=O)c1c(NC(=O)c2ccccc2)sc(C(=O)c2ccccc2)c1C,inactive,–
Cc1cccc(S(=O)(=O)Nc2cccc3c2C(=O)c2ccccc2-3)c1,–,152% (active)
COc1cc(Br)cc(C=Nc2cccc(C(F)(F)F)c2)c1O,inactive,–
COc1ccc(OCC(=O)Nc2cccc(C(C)=O)c2)cc1,inactive,–
